Assay [1] relates to MCF7. Kind of assay: Cytotoxicity against human MCF7 cells after 48 hrs by MTT assay. The format is functional, cell-based. The conditions noted are these: MCF7, 48 h. The gist of the method: (§1)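 MTT assay. Medium with 10% FBS and 2 mM L-glutamine was DMEM for A431 and Colo-205, RPMI for A549, and MEM for MCF-7. Cultures were preincubated 24 h at 37 °C, 5% CO2. 1 × 10⁴ cells (trypan blue count) were exposed to 200, 100, 50, 25 and 10 concentration levels for 48 h at 37 °C. MTT was added for 4 h, formazan dissolved in DMSO, and A570 read. IC50 was curve-fitted from viability versus untreated cells, three experiments.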
Background: Tetrazolium assays rely on reduction of a dye to a coloured formazan, in cell work by metabolically active cells.

In assay [2] the test system is COLO 205. Kind of assay: Cytotoxicity against human COLO205 cells after 48 hrs by MTT assay. The format is functional, cell-based. The conditions noted are these: COLO 205, 48 h. The gist of the method: as §1
In assay [3] the test system is HT-29. Kind of assay: Cytotoxicity against human HT-29 cells after 48 hrs by MTT assay. The format is functional, cell-based. The conditions noted are these: HT-29, 48 h.
In assay [4] the test system is A-431. Kind of assay: Cytotoxicity against human A431 cells after 48 hrs by MTT assay. The format is functional, cell-based. The conditions noted are these: A-431, 48 h. The gist of the method:
as §1

Assay [5] concerns A549. Kind of assay: Cytotoxicity against human A549 cells after 48 hrs by MTT assay. The conditions noted are these: A549, 48 h. The format is functional, cell-based. The gist of the method: as §1
In assay [6] the test system is MCF7. Kind of assay: Ratio IC50 for monastrol to compound for human MCF7 cells. The format is functional.
Assay [7] has as its system Staphylococcus aureus. Kind of assay: Antibacterial activity against Staphylococcus aureus assessed as zone of inhibition at 100 ug/ml by agar plate method. The format is functional. The conditions noted are these: read-out: IZ. The essentials:
(§2)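 Well diffusion on Mueller-Hinton agar. Inoculum from 3–5 colonies was grown in nutrient broth and adjusted to 0.5 McFarland (about 1 × 10⁸ CFU/mL), then swabbed over the plate. Compounds were dissolved in DMSO and added to duplicate 6 mm wells. Plates were incubated 18 h at 37 °C, and inhibition zone diameter was read to the nearest mm. Ciprofloxacin was the positive control and DMSO the negative control.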

The subject of assay [8] is Staphylococcus epidermidis. Kind of assay: Antibacterial activity against Staphylococcus epidermidis assessed as zone of inhibition at 100 ug/ml by agar plate method. The conditions noted are these: read-out: IZ. The format is functional. The gist of the method:
as §2

Assay [9] relates to Bacillus subtilis. Kind of assay: Antibacterial activity against Bacillus subtilis assessed as zone of inhibition at 100 ug/ml by agar plate method. The conditions noted are these: read-out: IZ. The format is functional. The essentials:
as §2

The subject of assay [10] is Escherichia coli. Kind of assay: Antibacterial activity against Escherichia coli assessed as zone of inhibition at 100 ug/ml by agar plate method. The format is functional. The conditions noted are these: read-out: IZ. The gist of the method:
as §2

Assay [11] concerns Klebsiella pneumoniae. Kind of assay: Antibacterial activity against Klebsiella pneumoniae assessed as zone of inhibition at 100 ug/ml by agar plate method. The format is functional. The conditions noted are these: read-out: IZ. The gist of the method: as §2
Assay [12] has as its system Pseudomonas aeruginosa. Kind of assay: Antibacterial activity against Pseudomonas aeruginosa assessed as zone of inhibition at 100 ug/ml by agar plate method. The format is functional. The conditions noted are these: read-out: IZ. The essentials: as §2
Assay [13] relates to Nucleic Acid. Kind of assay: Binding affinity to calf thymus DNA assessed as change in melting temperature at compound to DNA ratio of 1:5 after 18 hrs at pH 7. The format is nucleic-acid assay. The conditions noted are these: Bos taurus. The essentials: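 Thermal melting of calf thymus DNA in 10 mM sodium phosphate with 1 mM Na2EDTA, pH 7.00. Compound was added from DMSO stock at a fixed 1:5 compound:DNA molar ratio. The mix was incubated 18 h at 37 °C, then A260 was monitored while heating at 1 °C/min over 40–90 °C. ΔTm is relative to DNA alone.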

In assay [14] the test system is Staphylococcus epidermidis. Kind of assay: Antibacterial activity against Staphylococcus epidermidis assessed as zone of inhibition at 50 ug/ml by agar plate method. The format is functional, organism-based. The gist of the method: as §2
For assay [15], the system named is Bacillus subtilis. Kind of assay: Antibacterial activity against Bacillus subtilis assessed as zone of inhibition at 50 ug/ml by agar plate method. The format is functional, organism-based. The gist of the method:
as §2

The test system of assay [16] is Escherichia coli. Kind of assay: Antibacterial activity against Escherichia coli assessed as zone of inhibition at 50 ug/ml by agar plate method. The format is functional, organism-based. The essentials: as §2
In assay [17] the test system is Klebsiella pneumoniae. Kind of assay: Antibacterial activity against Klebsiella pneumoniae assessed as zone of inhibition at 50 ug/ml by agar plate method. The format is functional, organism-based. The gist of the method:
as §2

In assay [18] the test system is Staphylococcus aureus. Kind of assay: Antibacterial activity against Staphylococcus aureus assessed as zone of inhibition at 50 ug/ml by agar plate method. The format is functional. The conditions noted are these: read-out: IZ. The essentials: as §2
Assay [19] relates to Pseudomonas aeruginosa. Kind of assay: Antibacterial activity against Pseudomonas aeruginosa assessed as zone of inhibition at 50 ug/ml by agar plate method. The conditions noted are these: read-out: IZ. The format is functional. The gist of the method: as §2
Assay [20] concerns the target T1, Kinesin-like protein KIF11 (Homo sapiens, UniProt P52732).
T1 sequence (P52732 whole entry): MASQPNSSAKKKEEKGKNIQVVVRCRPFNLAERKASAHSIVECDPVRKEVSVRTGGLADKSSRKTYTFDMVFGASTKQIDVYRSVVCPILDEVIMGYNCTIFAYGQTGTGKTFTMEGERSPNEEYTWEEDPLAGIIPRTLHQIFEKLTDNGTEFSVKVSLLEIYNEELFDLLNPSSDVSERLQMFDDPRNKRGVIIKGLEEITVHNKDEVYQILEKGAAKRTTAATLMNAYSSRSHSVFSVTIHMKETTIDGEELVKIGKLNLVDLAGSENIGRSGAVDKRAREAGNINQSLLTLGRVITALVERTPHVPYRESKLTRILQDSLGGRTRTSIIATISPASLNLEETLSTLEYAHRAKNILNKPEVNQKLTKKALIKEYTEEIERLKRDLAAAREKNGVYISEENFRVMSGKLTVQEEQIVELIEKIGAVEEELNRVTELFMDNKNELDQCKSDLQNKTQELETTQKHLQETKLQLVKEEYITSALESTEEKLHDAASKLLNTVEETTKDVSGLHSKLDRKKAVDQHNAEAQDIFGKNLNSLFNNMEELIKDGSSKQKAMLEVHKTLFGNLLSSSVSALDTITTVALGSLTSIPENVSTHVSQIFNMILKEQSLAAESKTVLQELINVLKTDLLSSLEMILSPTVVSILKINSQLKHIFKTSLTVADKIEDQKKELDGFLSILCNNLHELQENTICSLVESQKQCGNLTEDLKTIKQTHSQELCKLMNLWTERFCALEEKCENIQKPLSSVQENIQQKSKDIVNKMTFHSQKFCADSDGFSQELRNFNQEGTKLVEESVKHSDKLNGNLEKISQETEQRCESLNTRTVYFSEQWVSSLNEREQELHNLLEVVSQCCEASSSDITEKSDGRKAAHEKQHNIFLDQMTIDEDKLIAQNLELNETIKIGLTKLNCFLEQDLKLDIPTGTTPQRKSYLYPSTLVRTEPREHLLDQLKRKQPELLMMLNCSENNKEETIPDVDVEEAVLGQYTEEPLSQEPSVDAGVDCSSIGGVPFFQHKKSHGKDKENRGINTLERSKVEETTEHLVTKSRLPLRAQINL
Kind of assay: Inhibition of HsEg5.

≈ marks a conversion by molar mass, not a printed value. Calls of active or inactive are those of the source. No cut-off for these calls is given here. Where only a bound is given, the exact number is not on record here.

As to `CCOC(=O)C1=C(C)NC(=S)NC1c1cccc(OCCCOc2cccc(C3NC(=S)NC(C)=C3C(=O)OCC)c2)c1` (stereo not drawn), the IC50 (as a rule, the concentration that inhibits the measured activity by half) is 16 µg/mL (≈ 25.6 µM) in [1]; 144 µg/mL (≈ 230 µM) in assay [2]; over 200 µg/mL in assay [3]; 76 µg/mL (≈ 122 µM) in assay [4]; 120 µg/mL (≈ 192 µM) in [5]. The “Ratio IC50” value in assay [6] was 3. The zone of inhibition at 100 µg/mL in [7] was found to be 10 mm; in assay [8], 15 mm; in assay [9], 8 mm; in assay [10] it was 20 mm; in [11], 5 mm; in assay [12] it was 12 mm. The ΔTm (usually the change in melting temperature against a reference sample) in assay [13] stood at 0.1 °C. The result in assay [14], in [15], in assay [16] and in assay [17] was inactive.
`CCOC(=O)C1=C(C)NC(=S)NC1c1cccc(OC/C=C/COc2cccc(C3NC(=S)NC(C)=C3C(=O)OCC)c2)c1` (stereo not drawn): the IC50 was 175 µg/mL (≈ 275 µM) in [1]; over 200 µg/mL in assay [2]; over 200 µg/mL in assay [3]; 185 µg/mL (≈ 291 µM) in assay [4]; over 200 µg/mL in [5]. Also, the zone of inhibition at 100 µg/mL amounted to 8 mm in assay [7]; 18 mm in [8]; 12 mm in [9]; 10 mm in [10]; 8 mm in [11]; 15 mm in assay [12]. For the same compound, the ΔTm in [13] came out at 2.5 °C. The outcome in [14], in assay [15], in assay [16] and in assay [17] was inactive.
Consider `COC(=O)[C@@H]1CCCN1C(=O)C1=C(C)NC(=S)NC1c1cccc(OC/C=C\COc2cccc(C3NC(=S)NC(C)=C3C(=O)N3CCC[C@H]3C(=O)OC)c2)c1` (stereo partly drawn), for which the IC50 in [1] is 156 µg/mL (≈ 194 µM); in assay [2], 180 µg/mL (≈ 224 µM); in assay [3], over 200 µg/mL; in assay [4], 183 µg/mL (≈ 228 µM); in assay [5] it was over 200 µg/mL. Besides, the zone of inhibition at 100 µg/mL in assay [7] was determined as 15 mm; in assay [8], 17 mm; in [9], 12 mm; in assay [10] it was 12 mm; in assay [11], 3 mm; in assay [12], 12 mm. Besides, in [13], the ΔTm was 3.1 °C. For the same compound, the outcome in assay [14], in assay [15], in assay [16] and in assay [17] was inactive.
With `CCOC(=O)C1=C(C)NC(=S)NC1c1ccc(OCCCOc2ccc(C3NC(=S)NC(C)=C3C(=O)OCC)cc2OC)c(OC)c1` (stereo not drawn), the IC50 in assay [1] is 22 µg/mL (≈ 32.1 µM); in assay [2], 49 µg/mL (≈ 71.5 µM); in assay [3], over 200 µg/mL; in assay [4], 66 µg/mL (≈ 96.4 µM); in [5], 116 µg/mL (≈ 169 µM). For the same compound, the “Ratio IC50” value in assay [6] was 2.
In the case of `CCOC(=O)C1=C(C)NC(=S)NC1c1ccc(OCCCCCOc2ccc(C3NC(=S)NC(C)=C3C(=O)OCC)cc2OC)c(OC)c1` (stereo not drawn), the IC50 in [1] was 180 µg/mL (≈ 252 µM); in [2] it was 113 µg/mL (≈ 159 µM); in assay [3], over 200 µg/mL; in [4], 124 µg/mL (≈ 174 µM); in assay [5] it was over 200 µg/mL. Moreover, the zone of inhibition at 100 µg/mL in [7] was determined as 19 mm; in [8] it was 10 mm; in assay [9], 8 mm; in [10] it was 10 mm; in [11] it was 10 mm; in assay [12], 20 mm. The zone of inhibition at 50 µg/mL in assay [18] was 10 mm; in [19] it was 12 mm. Also, the outcome in [14], in [15], in [16] and in assay [17] was inactive.
Turning to `CCOC(=O)C1=C(C)NC(=S)NC1c1cccc(O)c1` (stereo not drawn) [MONASTROL], the IC50 in [1] was found to be 45 µg/mL (≈ 154 µM); in assay [2], 164 µg/mL (≈ 561 µM); in assay [4], 53 µg/mL (≈ 181 µM); in assay [5], 118 µg/mL (≈ 404 µM); in assay [20] it was 14 µM. In assay [13], the ΔTm came out at 0 °C.
